According to ChEMBL document CHEMBL2346548, “Design, synthesis, and structure-activity relationship studies of tryptanthrins as antitubercular agents” (J Nat Prod, 2013):
Converted amounts (≈) assume the structure as drawn.

How the values were obtained:
Vero = assay: Cytotoxicity against african green monkey Vero cells; assay type: cell-based, Chlorocebus sabaeus; conditions: Chlorocebus sabaeus, Vero; read-out: IC50
[1] = tested on: Mycobacterium tuberculosis; assay: Antitubercular activity against Mycobacterium tuberculosis H37Rv incubated at 37 degC for 7 days by microplate alamar blue assay; assay type: functional; conditions: for MIC: Mycobacterium tuberculosis, H37Rv, 168 h
Procedure, shortened: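 Mtb H37Rv was grown in 7H9 broth with glycerol, Casitone, 10% OADC and 0.05% Tween 80 to OD600 0.4. Compounds were 2-fold serially diluted from DMSO stocks in 7H9, and wells were inoculated at 2 × 10⁵ CFU/mL. After 7 days at 37 °C, Alamar Blue was added and read after a further 24 h. MIC was the lowest concentration preventing the blue-to-pink change.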

[2] = Permeability across apical to basolateral side in human Caco2 cells incubated for 1 hr at 37 degC by HPLC-MS/MS method; assay type: ADME, cell-based; conditions: Caco-2
Procedure, shortened: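 TC7 (Caco-2 subclone) monolayer; 10 μM compound in 1% DMSO in HBSS-MES pH 6.5 on apical donor side, basolateral receiver pH 7.4; shaken 1 h at 37 °C; receiver sampled, HPLC-MS/MS; duplicate means.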

[3] = tested on: Mycobacterium tuberculosis; assay: Antitubercular activity against non-replicating Mycobacterium tuberculosis H37Rv incubated for 10 days by LORA method; assay type: functional; conditions: 240 h
Procedure, shortened: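 H37Rv carrying pFCA-luxAB was adapted to low oxygen by gradual self-depletion in a sealed, slowly stirred flask. It was then exposed to compounds for 10 days under anaerobic conditions. Cultures recovered for 28 h in ambient oxygen before n-decanal substrate was added and luminescence read. MIC was the lowest concentration giving a 90% reduction in luminescence versus untreated controls.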

[4] = tested on: Mycobacterium tuberculosis; assay: Antitubercular activity against Mycobacterium tuberculosis H37Rv incubated at 37 degC for 14 days in presence of 40% human serum by microplate alamar blue assay; assay type: functional; conditions: 336 h
Procedure, shortened: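 This is the MABA run in 7H9 broth containing 40% human serum. Compounds were 2-fold serially diluted, and wells were inoculated with H37Rv at 2 × 10⁵ CFU/mL. Incubation was at 37 °C for 14 days, then Alamar Blue was added. MIC was the lowest concentration preventing the blue-to-pink colour change.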

[5] = Solubility in simulated intestinal fluid at pH 7.6 by HPLC method; assay type: physicochemical
Procedure, shortened: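 Simulated intestinal fluid medium; each analogue 200 μM final in 2% DMSO, shaken 24 h at room temperature, then HPLC with photodiode array read at 230 nm; duplicate, means given.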

[6] = Protein binding in human plasma at 10 uM incubated for 8 hrs at 37 degC by equilibrium dialysis method; assay type: ADME, cell-free; conditions: read-out: PPB (converted)
Procedure, shortened: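 Equilibrium dialysis: 10 μM compound in 1% DMSO in human plasma vs 0.05 M phosphate buffer pH 7.5 across 12–14 K cutoff membrane, at least 8 h at 37 °C; HPLC-photodiode detection at 230 nm; duplicate means.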

CYP3A4 = CYP3A4 (Homo sapiens, UniProt P08684); assay: Inhibition of human recombinant CYP3A4 at 10 uM incubated for 30 mins at 37 degC using 7-benzyloxy-4-(trifluoromethyl)coumarin substrate; assay type: ADME; conditions: recombinant CYP3A4, probe 7-benzyloxy-4-(trifluoromethyl)coumarin
CYP2C9 = CYP2C9 (Homo sapiens, UniProt P11712); assay: Inhibition of human recombinant CYP2C9 at 10 uM incubated for 80 mins at 37 degC using 7-methoxy-4-trifluoromethylcoumarin substrate; assay type: ADME; conditions: recombinant CYP2C9, probe 7-methoxy-4-trifluoromethylcoumarin
CYP2C19 = CYP2C19 (Homo sapiens, UniProt P33261); assay: Inhibition of human recombinant CYP2C19 at 10 uM incubated for 60 mins at 37 degC using 3-cyano-7-ethoxycoumarin substrate; assay type: ADME; conditions: recombinant CYP2C19, probe 3-cyano-7-ethoxycoumarin
[7] = Solubility in simulated gastric fluid at pH 1.5 by HPLC method; assay type: physicochemical
Procedure, shortened: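 Compound at 200 μM final in 2% DMSO in simulated gastric fluid, shaken 24 h at room temperature; HPLC-photodiode array detection at 230 nm; duplicate means.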

[8] = Distribution coefficient, log D of the compound between n-octanol and PBS buffer at pH 7.4 incubated for 1 hr by shake flask method; assay type: physicochemical
Procedure, shortened: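 Partition between n-octanol and PBS pH 7.4 after 1 h shaking at room temperature; phases analysed by HPLC with photodiode detection; logD = log10 of organic/aqueous amount.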

[9] = Metabolic stability in human liver microsomes assessed as parent compound remaining at 1 uM incubated for 1 hr by HPLC-MS/MS method; assay type: ADME, Microsome; conditions: read-out: Stability
Procedure, shortened: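 Pooled mixed-gender human liver microsomes (0.3 mg/mL protein), 1 μM compound with NADP-regenerating system in phosphate buffer pH 7.4, 1 h at 37 °C; parent measured at start and end by HPLC-MS/MS; duplicate means.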

[10] = Permeability across basolateral to apical side in human Caco2 cells incubated for 1 hr at 37 degC by HPLC-MS/MS method; assay type: ADME, cell-based; conditions: Caco-2
[11] = Efflux ratio in human Caco2 cells incubated for 1 hr at 37 degC by HPLC-MS/MS method; assay type: ADME, cell-based; conditions: Caco-2
[12] = Aqueous solubility in PBS buffer at pH 7.4 by HPLC method; assay type: physicochemical
Procedure, shortened: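 Compound at 200 μM final in 2% DMSO in PBS pH 7.4, shaken 24 h at room temperature; quantified by HPLC with photodiode array detection at 230 nm; duplicate, mean reported.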

[13] = Half life in female rat at 56 mg/kg, po; assay type: ADME, organism-based; set-up: dose 56 mg/kg, route oral; conditions: in vivo
[14] = Half life in male rat at 56 mg/kg, po; assay type: ADME, organism-based; set-up: dose 56 mg/kg, route oral; conditions: in vivo
[15] = PBS buffer, read-out: solubility

Sequence of CYP2C19 (P33261 whole entry): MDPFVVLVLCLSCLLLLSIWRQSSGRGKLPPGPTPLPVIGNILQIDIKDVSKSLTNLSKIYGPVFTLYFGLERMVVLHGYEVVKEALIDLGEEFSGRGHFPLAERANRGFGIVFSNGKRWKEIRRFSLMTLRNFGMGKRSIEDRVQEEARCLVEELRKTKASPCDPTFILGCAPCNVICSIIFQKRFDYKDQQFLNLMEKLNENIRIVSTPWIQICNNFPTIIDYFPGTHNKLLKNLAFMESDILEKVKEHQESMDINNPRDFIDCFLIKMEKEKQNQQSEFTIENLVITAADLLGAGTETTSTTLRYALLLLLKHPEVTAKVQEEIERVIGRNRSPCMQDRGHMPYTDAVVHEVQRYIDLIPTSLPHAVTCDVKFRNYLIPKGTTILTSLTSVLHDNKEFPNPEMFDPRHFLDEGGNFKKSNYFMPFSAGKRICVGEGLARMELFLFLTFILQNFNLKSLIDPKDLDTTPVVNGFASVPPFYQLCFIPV
Sequence of CYP3A4 (P08684 whole entry): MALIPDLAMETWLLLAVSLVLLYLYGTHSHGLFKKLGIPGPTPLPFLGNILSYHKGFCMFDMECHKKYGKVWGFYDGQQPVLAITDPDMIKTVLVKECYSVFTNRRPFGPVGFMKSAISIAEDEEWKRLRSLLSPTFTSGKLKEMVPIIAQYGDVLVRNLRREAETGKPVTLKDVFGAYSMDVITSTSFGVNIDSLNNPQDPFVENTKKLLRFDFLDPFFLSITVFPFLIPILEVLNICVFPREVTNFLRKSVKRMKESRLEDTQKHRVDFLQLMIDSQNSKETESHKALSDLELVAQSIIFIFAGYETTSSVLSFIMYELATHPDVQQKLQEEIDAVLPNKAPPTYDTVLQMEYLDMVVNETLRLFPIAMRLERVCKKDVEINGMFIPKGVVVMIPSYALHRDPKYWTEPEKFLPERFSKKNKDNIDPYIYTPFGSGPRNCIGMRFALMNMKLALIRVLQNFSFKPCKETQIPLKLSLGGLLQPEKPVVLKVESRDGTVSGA
Sequence of CYP2C9 (P11712 whole entry): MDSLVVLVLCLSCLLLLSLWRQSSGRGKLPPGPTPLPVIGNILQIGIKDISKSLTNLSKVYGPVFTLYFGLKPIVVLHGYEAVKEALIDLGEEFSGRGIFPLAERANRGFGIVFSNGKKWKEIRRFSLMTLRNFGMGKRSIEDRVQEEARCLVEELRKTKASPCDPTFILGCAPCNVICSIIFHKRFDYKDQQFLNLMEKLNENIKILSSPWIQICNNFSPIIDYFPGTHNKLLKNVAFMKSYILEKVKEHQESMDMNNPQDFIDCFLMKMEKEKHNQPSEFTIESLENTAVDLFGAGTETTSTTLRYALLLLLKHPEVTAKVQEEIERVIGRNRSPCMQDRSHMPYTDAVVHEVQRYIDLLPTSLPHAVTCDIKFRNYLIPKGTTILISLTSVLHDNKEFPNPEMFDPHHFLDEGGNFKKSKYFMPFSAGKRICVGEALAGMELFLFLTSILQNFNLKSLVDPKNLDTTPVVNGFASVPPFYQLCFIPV

| Compound | IC50 (Vero) [µg/mL] | MBC90 [1] [µg/mL] | MIC [1] [µg/mL] | Papp A→B at 1 h [2] [×10⁻⁶ cm/s] | MIC90 [3] [µg/mL] | MIC [4] [µg/mL] | solubility [5] [µM] | fraction unbound at 8 h, 10 µM [6] | inhibition at 0.5 h, 10 µM (CYP3A4) [%] | inhibition at 80 min, 10 µM (CYP2C9) [%] | inhibition at 1 h, 10 µM (CYP2C19) [%] | solubility [7] [µM] | logD at 1 h [8] | remaining at 1 h, 1 µM [9] [%] | Papp B→A at 1 h [10] [×10⁻⁶ cm/s] | efflux ratio at 1 h [11] | solubility [12, 15] [µM] | half-life [13] [h] | solubility ([12]; buffer) [µM] | half-life [14] [h] |
| --- | --- | --- | --- | --- | --- | --- | --- | --- | --- | --- | --- | --- | --- | --- | --- | --- | --- | --- | --- | --- |
| O=C1c2ccc(Cl)cc2-n2c1nc1ccccc1c2=O | > 50 | 0.5 (≈ 1.77 µM) | 0.25 (≈ 0.884 µM) | 0.4 | > 50 | 0.5 | 20.3 (≈ 5.74 µg/mL) | 0.01 | 7 | 25 | 4 | 71.9 (≈ 20.3 µg/mL) | 2.45 | 27 | 0.1 | – | – | – | – | – |
| O=C1c2cc(Cl)ccc2-n2c1nc1ncccc1c2=O | 5.4 (≈ 19 µM) | 0.25 (≈ 0.881 µM) | 0.125 (≈ 0.441 µM) | 73.8 | 1.4 (≈ 4.94 µM) | 0.125 | 18.9 (≈ 5.36 µg/mL) | 0.051 | 62 | 54 | 67 | 6 (≈ 1.7 µg/mL) | 1.77 | 96 | 44 | > 1 | 8 (≈ 2.27 µg/mL) | – | – | – |
| O=C1c2cc(Br)ccc2-n2c1nc1ccncc1c2=O | > 50 | 0.25 (≈ 0.762 µM) | 1 (≈ 3.05 µM) | – | > 50 | 0.5 | 34.4 (≈ 11.3 µg/mL) | – | 14 | 10 | 16 | 45 (≈ 14.8 µg/mL) | 1.6 | 96 | – | – | 35.4 (≈ 11.6 µg/mL) | – | – | – |
| CCOC(=O)c1ccc2c(c1)C(=O)c1nc3ccccc3c(=O)n1-2 | > 16 | – | 0.5 (≈ 1.56 µM) | 4.2 | – | 1 | 11.1 (≈ 3.56 µg/mL) | 0.016 | 5 | 38 | 10 | 1.5 (≈ 0.48 µg/mL) | 2.94 | 0 | 0.8 | – | 3.8 (≈ 1.22 µg/mL) | – | – | – |
| O=C1c2cc(Cl)ccc2-n2c1nc1ccccc1c2=O | > 50 | 0.125 (≈ 0.442 µM) | 0.125 (≈ 0.442 µM) | – | > 50 | 0.25 | 16.7 (≈ 4.72 µg/mL) | – | 10 | 38 | 13 | 26.8 (≈ 7.58 µg/mL) | 2.76 | – | – | – | 3.3 (≈ 0.933 µg/mL) | – | – | – |
| O=C1c2ccccc2-n2c1nc1ccc(Br)cc1c2=O | > 50 | 0.5 (≈ 1.53 µM) | 0.25 (≈ 0.764 µM) | – | > 50 | 0.5 | 49.4 (≈ 16.2 µg/mL) | – | 10 | 20 | 10 | – | 1.69 | – | – | – | – | – | – | – |
| O=C1c2ccccc2-n2c1nc1ccccc1c2=O [TRYPTANTHRIN] | > 8 | 1 (≈ 4.03 µM) | 1 (≈ 4.03 µM) | 60.1 | – | 1 | 12.9 (≈ 3.2 µg/mL) | 0.041 | 12 | 25 | 9 | 11.7 (≈ 2.9 µg/mL) | 2.29 | 15 | 22.5 | > 1 | – | 4.35 | 5.4 (≈ 1.34 µg/mL) | 5.6 |
